Sampled rows, rich in hits. Any-hit rate of the full collection: about 4.1%.
Cl transport mod: KCC2 cotransporter modulators, thallium flux, primary screen, cell-based, HEK293 KCC2, FluoZin-2 fluorescence, MLSMR. KCC2 cells, thallium flux FluoZin-2 fluorescence. B-score of Tl+ flux slope (higher = more flux/activation; lower = inhibition) at 10 µM. 2.2% of 190,000 active. AID 1456, 2008;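 active = thallium flux slope and its plate-corrected score both differing from the plate sample mean at a set confidence after two filtering rounds, in either direction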;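 also: slope of fluorescence scaled to starting intensity during 10 to 20 s after thallium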
Dynein cargo inh: inhibitors of GR-EGFP nuclear translocation, primary screen, dynein cargo transport inhibitor project, imaging, high-content, 3617.4 mouse cells; test concentration mostly 20 µM; stimulated with dexamethasone, 1 µM; hits give low values; z-score, hits read low; 0.47% of 220,000 active; AID 1381, 2008;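 active = plate z-score of nuclear minus cytoplasmic receptor signal below a set negative limit, without overly bright fluorescence or cell loss, cut at about -3.5 in these data, passing the limit was not always enough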;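 also: z-score of nuclear minus cytoplasmic ring GR-EGFP intensity difference per well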
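Buffer or medium: Induction medium lacking tetracycline, stripped serum | Also added: Dexamethasone agonist, 1.0 µM final, for 30 min | Timing: 48 h induction, 1 h compound, 30 min dex at 37 °C | Detection: Formaldehyde fixation, Hoechst nuclear stain, 10x automated fluorescence imaging | Measure: Nuclear versus cytoplasmic GR-EGFP signal, averaged per well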
Autophagy mod: autophagy modulators in MEF cells, primary screen, imaging, high-content, MEF GFP-LC3. MEF GFP-LC3 puncta imaging; test concentration mostly 10 µM. 0.98% of 190,000 active. calls only at 10 µM (by protocol). AID 463193, 2010;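 active = percentage of spot-positive cells more than 3 SD above its plate mean, without a fluorescence outlier flag or 80% toxicity; inconclusive = no clear call, values can overlap the other calls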;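 also: spot-positive cell cutoff set from DMSO-treated cells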
DTT redox prof: compounds producing H2O2 with reducing agent – biochemical, NIH compound library profiling, artefact control for MLSCN library redox annotation, primary screen; DTT-dependent redox cycling H2O2, phenol red/HRP absorbance; 100% = 100 µM peroxide control, 0% = buffer; activation, % at 10 µM; 0.03% of 200,000 active;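 active = activation of at least 50% relative to the plate's high and low controls in the primary single-dose screen; inactive = activation below 50%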;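 also: compound incubated with DTT at 0.8 mM final as the reducing agent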
ROMK mod: ROMK potassium channel modulators, primary screen, cell-based, thallium flux, MLSMR library. 2% of 130,000 active. B-score at 10 µM. Tet-inducible ROMK, thallium flux fluorescence; actives lie on both sides. AID 1918, 2009;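 active = signal ratio slope over the read window, or its plate-corrected B-score, at least 3 SD from the plate mean, either direction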;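 also: B-score of the F/F0 ratio slope over 7 to 12 s after thallium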
KCC2 sec1: KCC2 modulators in sodium-free buffer, confirmation, cell-based, HEK293 KCC2, thallium flux, secondary assay. FluoZin2 fluorescence; hits give high values. 15% of 3,700 active. shares compounds with Cl transport mod. normalised thallium flux (F/F0 slope) at 10 µM;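 active = thallium flux slope above the same plate's solvent-only control mean plus 3 SD; inconclusive = the two replicate wells disagree; inactive = no significant difference from solvent-only control wells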
KCC2 bumet counter: thallium flux persisting under bumetanide in KCC2 cells, confirmation, counter-screen for KCC2 modulator project, cell-based, HEK293 KCC2, FluoZin2, secondary assay 3. shares compounds with Cl transport mod. 49% of 3,700 active. normalized thallium flux at 10 µM. AID 1714, 2009. HEK293-KCC2 + bumetanide/ouabain; hits give high values;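 active = thallium entry rate above the same plate's blocked-transporter control wells by more than 3 SD; inconclusive = the two repeat wells disagree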;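 also: raw slope of fluorescence over initial fluorescence between 10 and 20 s after thallium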
KCC2 secondary2: KCC2 modulators without ouabain present, confirmation, cell-based, HEK293 KCC2, thallium flux, FluoZin2, secondary assay 2; shares compounds with Cl transport mod; thallium flux FluoZin2 fluorescence; actives lie on both sides; F/F0 rise rate, 10–20 s post-thallium; normalized thallium flux at 10 µM; 23% of 3,700 active;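 active = thallium flux slope more than 3 SD above or below the plate's solvent-only control mean, mostly below; inconclusive = the two repeat wells disagreed; inactive = no significant shift from solvent-only controls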;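 also: raw slope with 0.1% DMSO as baseline and bumetanide as block control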
HEK293 Tl flux: thallium flux modulation in parental HEK cells, confirmation, counter-screen for KCC2 modulator project, cell-based, counterscreen 1. 46% of 3,700 active. HEK293 parental cells, thallium flux FluoZin2, ouabain; baseline-ratio fluorescence slope, 10–20 s after thallium. shares compounds with Cl transport mod. thallium flux rate (normalised fluorescence) at 10 µM;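 active = thallium flux rate significantly above the same plate's solvent-only control wells, beyond their mean plus 3 SD; inconclusive = the two replicate wells gave conflicting results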
KCC2 ouabain: KCC2 inhibitors and activators, ouabain retest, confirmation, HEK-KCC2 cells. shares compounds with Cl transport mod. HEK293-KCC2, thallium flux FluoZin2 fluorescence; bidirectional: low = inhibitor, high = activator. raw Tl+ flux slope (below DMSO = inhibition, above = activation) at 10 µM. 48% of 3,700 active;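 active = thallium flux slope beyond 3 SD from same-plate DMSO control mean in most replicates, usually higher, sometimes lower; inconclusive = repeat tests gave conflicting results; inactive = no significant difference from controls in most replicates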;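 also: slope of initial-normalized fluorescence between seconds 10 and 20 after thallium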
HEK counter2: native HEK Tl+ uptake effects, second counter-screen – HEK cells, counterscreen 2, counter-screen for KCC2 modulator project, confirmation; shares compounds with Cl transport mod; HEK293 parental, thallium flux FluoZin-2 fluorescence slope; thallium flux slope at 10 µM; 33% of 3,700 active;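 active = thallium flux slope above the same plate's solvent-control mean plus 3 SD in both duplicate wells; inconclusive = duplicate wells that disagreed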;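 also: run without ouabain in cells lacking the KCC2 cotransporter; slope of fluorescence scaled to its starting value between 10 and 20 s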
* = called active by the depositor.

What do the screens show for `Cc1cc(Cl)ccc1NC(=O)C1CCN(S(C)(=O)=O)CC1`?
Cl transport mod: -0.52; Dynein cargo inh: 2.2; Autophagy mod: inactive; DTT redox prof: 0; ROMK mod: 0.58

What do the screens show for `COc1ccc2c(c1)O[C@@H](c1cccc(C(F)(F)F)c1)[C@H](OC(=O)NCCc1ccc(OC)c(OC)c1)C2=O`?
Cl transport mod: 38*; Dynein cargo inh: 0.4; Autophagy mod: inactive; DTT redox prof: 0; ROMK mod: 0.45; KCC2 sec1: 0.0067; KCC2 bumet counter: 0.028*; KCC2 secondary2: inconclusive; HEK293 Tl flux: 0.029*; KCC2 ouabain: 0.037*; HEK counter2: 0.022*

Results for O=C(NCCO)/C(=C/c1ccc(Br)cc1)NC(=O)c1cccs1 ?
Dynein cargo inh: 1.3; Autophagy mod: inactive; DTT redox prof: 1; KCC2 sec1: 0.0084; KCC2 bumet counter: 0.0068; KCC2 secondary2: 0.03; HEK293 Tl flux: 0.0067; KCC2 ouabain: 0.02; HEK counter2: 0.0098

How did Cc1ccc2c(C)cc(=S)[nH]c2c1 do in these assays?
Cl transport mod: 29*; Dynein cargo inh: 0.35; Autophagy mod: inactive; DTT redox prof: -1; ROMK mod: -1.1; KCC2 sec1: 0.0079; KCC2 bumet counter: 0.02*; KCC2 secondary2: 0.036; HEK293 Tl flux: 0.024*; KCC2 ouabain: 0.03*; HEK counter2: 0.021*

What do the screens show for `Cc1ccc(S(=O)(=O)N2CCN(C(=O)C3CCN(C(=O)c4ccccc4C)CC3)CC2)cc1C`?
Cl transport mod: -0.11; Dynein cargo inh: 0.078; Autophagy mod: inactive; DTT redox prof: -2; ROMK mod: 0.18

What do the screens show for `COc1ccc(C(=O)CSc2nc(N)nc(SC)c2C#N)cc1`?
Cl transport mod: 0.026; Dynein cargo inh: 0.13; Autophagy mod: inactive; DTT redox prof: -1; ROMK mod: 0.8

Results for COc1ccc(CNC(=O)c2cc(-c3ccncc3)nc3c(C)cc(C)cc23)cc1OC ?
Cl transport mod: -0.036; Dynein cargo inh: 0.83; Autophagy mod: inactive; DTT redox prof: 0; ROMK mod: 0.31

How did Cc1ccc(-n2c(C)cc(-c3csc(N)n3)c2C)cc1 do in these assays?
Cl transport mod: -3.2*; Dynein cargo inh: 1.6; Autophagy mod: inactive; DTT redox prof: 0; KCC2 sec1: 0.0086; KCC2 bumet counter: 0.0063; KCC2 secondary2: 0.035; HEK293 Tl flux: inconclusive; KCC2 ouabain: 0.019; HEK counter2: 0.012
